The source made the active and inactive calls. No cut-off for these calls is given here.
Key:
A549 [1] = test: Cytotoxicity against human A549 cells at 100 ug/ml by MTT assay; assay type: functional
How it was run: (§1)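 A549 cells (NCIS Pune) grown in DMEM with 10% FBS, 2 mM L-glutamine, penicillin/streptomycin, pH 7.2. 5 × 10^5 cells were seeded with compound at 100, 50 or 25 per mL and kept at 37 °C, 5% CO2. MTT (1 mg/mL, 4 h) was added, formazan dissolved in DMSO and read at 540 nm. IC50 is the mean of three replicate experiments; Duncan test at P = 0.05.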

A549 [2] = test: Cytotoxicity against human A549 cells at 25 ug/ml by MTT assay; assay type: functional; how it was run: as §1
A549 [3] = test: Cytotoxicity against human A549 cells by MTT assay; assay type: functional, cell-based; how it was run: as §1
A549 [4] = test: Cytotoxicity against human A549 cells at 50 ug/ml by MTT assay; assay type: functional; how it was run: as §1
A549 [5] = test: Induction of apoptosis in human A549 cells assessed as DNA fragmentation at 25 ug/ml after 24 hrs by agarose gel electrophoresis; assay type: functional, cell-based
How it was run: (§2)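 A549 cells were exposed to compound for 24 h. 1 × 10^6 cells were pelleted, PBS-washed and lysed at 4 °C for 15 min in 10 mM Tris-HCl pH 7.4 with 10 mM EDTA and 0.5% Triton X-100. Supernatant was treated with proteinase K (60 °C, 60 min) then RNase A (37 °C, 60 min). DNA was isopropanol/NaCl precipitated overnight and run on a 2% agarose gel.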

A549 [6] = test: Cytotoxicity against human A549 cells assessed as growth inhibition at 25 ug/ml after 24 hrs by agarose gel electrophoresis; assay type: functional, cell-based; how it was run: as §2
A549 [7] = test: Induction of apoptosis in human A549 cells at 25 ug/ml after 24 hrs by propidium iodide/FITC staining-based confocal laser scanning microscopy; assay type: functional, cell-based
How it was run: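 Cells were exposed to compound or untreated for 24 h, washed twice in 0.01 M PBS and suspended in binding buffer. They were stained with FITC and PI for 30 min at 4 °C in the dark, pelleted and smeared. Fluorescence was viewed at once by confocal laser scanning microscopy at 400× magnification.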

SMILES | inhibition at 100 µg/mL (A549 [1]) | inhibition at 25 µg/mL (A549 [2]) | Activity (A549 [3]) | inhibition at 50 µg/mL (A549 [4]) | Activity (A549 [5]) | growth inhibition (GI) (A549 [6]) | Activity (A549 [7])
N#C[C@@]1(C(=O)c2c[nH]c3ccccc23)[C@@H](c2ncc[nH]2)C2CSCN2[C@]12C(=O)Nc1ccc(F)cc12 (some centres undefined) | 66.2% | 15.5% | Dose-dependent effect | 33.5% |  |  | 
N#C[C@@]1(C(=O)c2c[nH]c3ccccc23)[C@@H](c2ncc[nH]2)C2CSCN2[C@]12C(=O)Nc1ccc(Cl)cc12 (some centres undefined) | 24% | 6% | Dose-dependent effect | 13.4% |  |  | 
COc1ccc2[nH]cc(C(=O)[C@]3(C#N)[C@@H](c4ncc[nH]4)C4CSCN4[C@]34C(=O)N(C)c3ccccc34)c2c1 (some centres undefined) | 80.1% | 52.9% | Dose-dependent effect | 68.5% |  |  | 
N#C[C@@]1(C(=O)c2c[nH]c3ccccc23)[C@@H](c2ncc[nH]2)C2CSCN2[C@]12C(=O)Nc1ccccc12 (some centres undefined) | 85.6% | 59.9% | Dose-dependent effect | 79.3% | Active | Active | 
N#C[C@@]1(C(=O)c2c[nH]c3ccccc23)[C@@H](c2ncc[nH]2)C2CSCN2[C@]12C(=O)Nc1ccc([N+](=O)[O-])cc12 (some centres undefined) | 76.8% | 28% | Dose-dependent effect | 63.4% |  |  | 
CN1C[C@H](c2ncc[nH]2)[C@@](C#N)(C(=O)c2c[nH]c3ccccc23)[C@@]12C(=O)Nc1ccc([N+](=O)[O-])cc12 | 56.6% | 8.8% | Dose-dependent effect | 33.4% |  |  | 
N#C[C@@]1(C(=O)c2c[nH]c3ccccc23)[C@@H](c2ncc[nH]2)C2CSCN2[C@]12C(=O)Nc1ccc(Br)cc12 (some centres undefined) | 15.6% | 5.1% | Dose-dependent effect | 9% |  |  | 
COc1ccc2[nH]cc(C(=O)[C@]3(C#N)[C@@H](c4ncc[nH]4)C4CSCN4[C@]34C(=O)Nc3ccccc34)c2c1 (some centres undefined) | 83.3% | 54.4% | Dose-dependent effect | 72.1% | Active | Active | 
COc1ccc2[nH]cc(C(=O)[C@]3(C#N)[C@@H](c4ncc[nH]4)CN(C)[C@]34C(=O)Nc3ccccc34)c2c1 | 83% | 62.8% | Dose-dependent effect | 74.4% |  |  | 
CN1C[C@H](c2ncc[nH]2)[C@@](C#N)(C(=O)c2c[nH]c3ccccc23)[C@@]12C(=O)Nc1ccc(F)cc12 | 22.2% | 4.5% | Dose-dependent effect | 9% |  |  | 
COc1ccc2[nH]cc(C(=O)[C@]3(C#N)[C@@H](c4ncc[nH]4)C4CSCN4[C@]34C(=O)Nc3ccc(F)cc34)c2c1 (some centres undefined) | 56.2% | 15.7% | Dose-dependent effect | 31.1% |  |  | 
COc1ccc2[nH]cc(C(=O)[C@]3(C#N)[C@@H](c4ncc[nH]4)CN(C)[C@]34C(=O)Nc3ccc(Cl)cc34)c2c1 | 23% | 4.7% | Dose-dependent effect | 15.2% |  |  | 
Cc1ccc2c(c1)[C@]1(C(=O)N2)N(C)C[C@H](c2ncc[nH]2)[C@@]1(C#N)C(=O)c1c[nH]c2ccccc12 | 77.3% | 26.7% | Dose-dependent effect | 53.5% | Active | Active | 
Cc1ccc2c(c1)[C@]1(C(=O)N2)N2CSCC2[C@H](c2ncc[nH]2)[C@@]1(C#N)C(=O)c1c[nH]c2ccccc12 (some centres undefined) | 84.3% | 66.3% | Dose-dependent effect | 75.8% | Active | Active | 
COc1ccc2[nH]cc(C(=O)[C@]3(C#N)[C@@H](c4ncc[nH]4)CN(C)[C@]34C(=O)Nc3ccc(I)cc34)c2c1 | 50.2% | 3.7% | Dose-dependent effect | 22.2% |  |  | 
CN1C(=O)[C@@]2(c3ccccc31)N1CSCC1[C@H](c1ncc[nH]1)[C@@]2(C#N)C(=O)c1c[nH]c2ccccc12 (some centres undefined) | 87.8% | 64.8% | Dose-dependent effect | 75.1% | Active | Active | Active
CN1C[C@H](c2ncc[nH]2)[C@@](C#N)(C(=O)c2c[nH]c3ccccc23)[C@@]12C(=O)Nc1ccc(I)cc12 | 14.9% | 5.9% | Dose-dependent effect | 6.8% |  |  | 
COc1ccc2[nH]cc(C(=O)[C@]3(C#N)[C@@H](c4ncc[nH]4)CN(C)[C@]34C(=O)Nc3ccc(Br)cc34)c2c1 | 13.4% | 5.1% | Dose-dependent effect | 9.9% |  |  | 
COc1ccc2[nH]cc(C(=O)[C@]3(C#N)[C@@H](c4ncc[nH]4)CN(C)[C@]34C(=O)N(C)c3ccccc34)c2c1 | 85% | 66.3% | Dose-dependent effect | 79.2% |  |  | 
N#C[C@@]1(C(=O)c2c[nH]c3ccccc23)[C@@H](c2ncc[nH]2)C2CSCN2[C@]12C(=O)Nc1ccc(I)cc12 (some centres undefined) | 69% | 24.5% | Dose-dependent effect | 56.3% |  |  | 
COc1ccc2[nH]cc(C(=O)[C@]3(C#N)[C@@H](c4ncc[nH]4)CN(C)[C@]34C(=O)Nc3ccc([N+](=O)[O-])cc34)c2c1 | 6.8% | 3% | Dose-dependent effect | 4.3% |  |  | 
CN1C[C@H](c2ncc[nH]2)[C@@](C#N)(C(=O)c2c[nH]c3ccccc23)[C@@]12C(=O)Nc1ccc(Cl)cc12 | 51.5% | 6.9% | Dose-dependent effect | 30.9% |  |  | 
CN1C(=O)[C@@]2(c3ccccc31)N(C)C[C@H](c1ncc[nH]1)[C@@]2(C#N)C(=O)c1c[nH]c2ccccc12 | 7.4% | 3.3% | Dose-dependent effect | 4.3% |  |  | 
COc1ccc2[nH]cc(C(=O)[C@]3(C#N)[C@@H](c4ncc[nH]4)C4CSCN4[C@]34C(=O)Nc3ccc(Cl)cc34)c2c1 (some centres undefined) | 81.8% | 55.2% | Dose-dependent effect | 72.1% | Active | Active | 
COc1ccc2[nH]cc(C(=O)[C@]3(C#N)[C@@H](c4ncc[nH]4)C4CSCN4[C@]34C(=O)Nc3ccc(Br)cc34)c2c1 (some centres undefined) | 82.7% | 36.2% | Dose-dependent effect | 68.4% |  |  | 
CN1C[C@H](c2ncc[nH]2)[C@@](C#N)(C(=O)c2c[nH]c3ccccc23)[C@@]12C(=O)Nc1ccccc12 | 23.2% | 3.1% | Dose-dependent effect | 6.3% |  |  | 
CN1C[C@H](c2ncc[nH]2)[C@@](C#N)(C(=O)c2c[nH]c3ccccc23)[C@@]12C(=O)Nc1ccc(Br)cc12 | 34.2% | 4.4% | Dose-dependent effect | 9.8% |  |  | 
COc1ccc2[nH]cc(C(=O)[C@]3(C#N)[C@@H](c4ncc[nH]4)C4CSCN4[C@]34C(=O)Nc3ccc([N+](=O)[O-])cc34)c2c1 (some centres undefined) | 9% | 3.3% | Dose-dependent effect | 5.1% |  |  | 
COc1ccc2[nH]cc(C(=O)[C@]3(C#N)[C@@H](c4ncc[nH]4)CN(C)[C@]34C(=O)Nc3ccc(F)cc34)c2c1 | 66.2% | 9.9% | Dose-dependent effect | 35.6% |  |  | 
